Source: the array DNA melting data of Ke et al. (doi:10.1101/2024.01.08.574731)

Key:
[1] = folding enthalpy; higher = less favourable; fluorescence melt of hairpins on a sequencing array, two-state fit; conditions: sodium 0.088 M
Procedure, shortened: (§1)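 Two-state fits, bootstrapped, provided melting temperature and folding enthalpy from Cy3 fluorescence normalised to pre-quench Cy3 and to control constructs. Library hairpins with annealed Cy3 and quencher oligos were imaged on a sequenced MiSeq flow cell in 50 mM Na-HEPES pH 8.0, 25 mM NaCl, at 2.5 °C intervals up to 60 °C. Four replicates were combined with inverse-variance weighting. A 9.35 °C upward shift was applied to fitted temperatures to match UV melts.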

[2] = melting temperature; fluorescence melt of hairpins on a sequencing array, two-state fit, raised by 9.35 °C to match UV melts; conditions: sodium 0.088 M
Procedure, shortened: as §1

Row | Sequence | folding enthalpy [1] [kcal/mol] | Tm [2] [°C]
1 | GATCCGTGAGCGGATC ((((((....)))))) | -35.6 | 65.9
2 | GATCCGTGCACGGATC ((((((....)))))) | -40.3 | 66.5
3 | GATCCGTGTACGGATC ((((((....)))))) | -45 | 63.6
4 | GATCCGTGTGCGGATC ((((((....)))))) | -38.8 | 66.7
5 | GATCCGTGTTCGGATC ((((((....)))))) | -36.2 | 61.4
6 | GATCCGTTACGGATC ((((((...)))))) | -34.6 | 63.9
7 | GATCCGTTGACGGATC ((((((....)))))) | -39.1 | 61.8
8 | GATCCGTTGCCGGATC ((((((....)))))) | -46.8 | 58.4
9 | GATCCGTTTGCGGATC ((((((....)))))) | -37.7 | 62.3
10 | GATCCTAAAGAGGATC ((((((....)))))) | -31.3 | 46.1
11 | GATCCTAATCAGGATC ((((((....)))))) | -38.6 | 50.5
12 | GATCCTACAGAGGATC ((((((....)))))) | -29.6 | 50.4
13 | GATCCTAGACAGGATC ((((((....)))))) | -36.5 | 50.4
14 | GATCCTATAAGGATC ((((((...)))))) | -37.8 | 55.2
15 | GATCCTATCGAGGATC ((((((....)))))) | -27.1 | 51.9
16 | GATCCTATGAGGATC ((((((...)))))) | -34.7 | 53.7
17 | GATCCTATGTAGGATC ((((((....)))))) | -34.9 | 54.5
18 | GATCCTCAAAAGGATC ((((((....)))))) | -32.5 | 51.3
19 | GATCCTCACCAGGATC ((((((....)))))) | -38.6 | 50.9
20 | GATCCTCACGAGGATC ((((((....)))))) | -43.3 | 54.8
21 | GATCCTCAGAAGGATC ((((((....)))))) | -35.3 | 51
22 | GATCCTCATAAGGATC ((((((....)))))) | -34.4 | 52.6
23 | GATCCTCATGAGGATC ((((((....)))))) | -41.1 | 58.4
24 | GATCCTCCACAGGATC ((((((....)))))) | -36 | 50.8

Row | Sequence | folding enthalpy [1] [kcal/mol] | Tm [2] [°C]
25 | GATCCTCCCAGGATC ((((((...)))))) | -35.8 | 55.7
26 | GATCCTCCGAAGGATC ((((((....)))))) | -16.6 | 48.7
27 | GATCCTCCGTAGGATC ((((((....)))))) | -20.4 | 48.5
28 | GATCCTCCTAAGGATC ((((((....)))))) | -37.5 | 53.4
29 | GATCCTCGCTAGGATC ((((((....)))))) | -35.6 | 51.2
30 | GATCCTCGGAGGATC ((((((...)))))) | -33.5 | 51.6
31 | GATCCTCTCGAGGATC ((((((....)))))) | -42.4 | 58
32 | GATCCTCTGAAGGATC ((((((....)))))) | -36.8 | 51.6
33 | GATCCTCTTAGGATC ((((((...)))))) | -35.3 | 55.2
34 | GATCCTCTTGAGGATC ((((((....)))))) | -41 | 61.3
35 | GATCCTGAATAGGATC ((((((....)))))) | -39.2 | 59
36 | GATCCTGACAAGGATC ((((((....)))))) | -38 | 63
37 | GATCCTGACGAGGATC ((((((....)))))) | -36.4 | 56.9
38 | GATCCTGAGCAGGATC ((((((....)))))) | -36.9 | 52.3
39 | GATCCTGAGGAGGATC ((((((....)))))) | -34 | 49.2
40 | GATCCTGATAGGATC ((((((...)))))) | -31.6 | 53.2
41 | GATCCTGATGAGGATC ((((((....)))))) | -31.9 | 51.1
42 | GATCCTGCAGAGGATC ((((((....)))))) | -39.5 | 56
43 | GATCCTGGAGAGGATC ((((((....)))))) | -34.7 | 54
44 | GATCCTGGCAAGGATC ((((((....)))))) | -44.6 | 63.3
45 | GATCCTGGGAAGGATC ((((((....)))))) | -42.3 | 59.7
46 | GATCCTGGGAGGATC ((((((...)))))) | -33.8 | 51
47 | GATCCTGGTCAGGATC ((((((....)))))) | -41.8 | 55.5
48 | GATCCTGTCTAGGATC ((((((....)))))) | -39.4 | 56

Row | Sequence | folding enthalpy [1] [kcal/mol] | Tm [2] [°C]
49 | GATCCTGTTCAGGATC ((((((....)))))) | -39.1 | 56.8
50 | GATCCTTCTAAGGATC ((((((....)))))) | -47.8 | 54.4
51 | GATCCTTCTAGGATC ((((((...)))))) | -30.6 | 57.1
52 | GATCCTTGGCAGGATC ((((((....)))))) | -35.3 | 49.4
53 | GATCCTTGGTAGGATC ((((((....)))))) | -31.6 | 51.1
54 | GATCCTTGTAGGATC ((((((...)))))) | -34.4 | 55.1
55 | GATCCTTGTGAGGATC ((((((....)))))) | -38 | 56.1
56 | GATCCTTTACAGGATC ((((((....)))))) | -51.6 | 51.1
57 | GATCCTTTATAGGATC ((((((....)))))) | -40.2 | 53.4
58 | GATCCTTTGGAGGATC ((((((....)))))) | -39.5 | 53.3
59 | GATCCTTTGTAGGATC ((((((....)))))) | -39.7 | 52.6
60 | GATCCTTTTCAGGATC ((((((....)))))) | -32.6 | 52.6
61 | GATCCTTTTGAGGATC ((((((....)))))) | -36.9 | 54.1
62 | GATCGAAAATCGATC ((((((...)))))) | -29.9 | 47.6
63 | GATCGAAACCTCGATC ((((((....)))))) | -39.6 | 51.3
64 | GATCGAAATATCGATC ((((((....)))))) | -32.7 | 49
65 | GATCGAAATTCGATC ((((((...)))))) | -33.7 | 48.9
66 | GATCGAACGTCGATC ((((((...)))))) | -34.9 | 49.3
67 | GATCGAACTTCGATC ((((((...)))))) | -31.3 | 51
68 | GATCGAAGGTTCGATC ((((((....)))))) | -31.2 | 52.1
69 | GATCGAATGGTCGATC ((((((....)))))) | -20.2 | 51.4
70 | GATCGAATGTCGATC ((((((...)))))) | -31.5 | 50.6
71 | GATCGAATTGTCGATC ((((((....)))))) | -41.9 | 50
72 | GATCGACACTTCGATC ((((((....)))))) | -48.6 | 53.4

Row | Sequence | folding enthalpy [1] [kcal/mol] | Tm [2] [°C]
73 | GATCGACATGTCGATC ((((((....)))))) | -41.7 | 61.3
74 | GATCGACCCGTCGATC ((((((....)))))) | -47.1 | 60.1
75 | GATCGACCGCTCGATC ((((((....)))))) | -45.2 | 51.7
76 | GATCGACCGGTCGATC ((((((....)))))) | -51.5 | 61.5
77 | GATCGACCGTTCGATC ((((((....)))))) | -46 | 50.7
78 | GATCGACCTTCGATC ((((((...)))))) | -35.6 | 51
79 | GATCGACGAAAGTCAATC (((.(((....))).))) | -20.5 | 40.3
80 | GATCGACGAGTCGATC ((((((....)))))) | -45.8 | 64
81 | GATCGACGTCTCGATC ((((((....)))))) | -42.3 | 50
82 | GATCGACTCATCGATC ((((((....)))))) | -41.7 | 51.8
83 | GATCGACTCCTCGATC ((((((....)))))) | -38.6 | 51.6
84 | GATCGACTCTTCGATC ((((((....)))))) | -39.5 | 52.7
85 | GATCGACTGCTCGATC ((((((....)))))) | -43.4 | 50.9
86 | GATCGACTGTCGATC ((((((...)))))) | -49 | 51.4
87 | GATCGACTTCTCGATC ((((((....)))))) | -41 | 51.5
88 | GATCGACTTTCGATC ((((((...)))))) | -22.2 | 51.7
89 | GATCGAGAACTCGATC ((((((....)))))) | -37.6 | 57
90 | GATCGAGAGTTCGATC ((((((....)))))) | -36.7 | 50.5
91 | GATCGAGCGATCGATC ((((((....)))))) | -35.6 | 57.5
92 | GATCGAGCGTTCGATC ((((((....)))))) | -45.4 | 52.1
93 | GATCGAGCTTTCGATC ((((((....)))))) | -35.1 | 52.6
94 | GATCGAGGCGTCGATC ((((((....)))))) | -40.6 | 55.1
95 | GATCGAGGCTCGATC ((((((...)))))) | -42.1 | 55.5
96 | GATCGAGGTATCGATC ((((((....)))))) | -39.6 | 58.7
